# High-throughput results as filed in PubChem.
# proCasp7 act: procaspase-7 activators, primary screen, counter-screen for procaspase-3 activator project, biochemical, absorbance, HTS, human; Caspase-7 (Homo sapiens), P55210; activation, % at 8.5 µM; 330,000 compounds, 0.093% hits; recombinant procaspase-7, Ac-DEVD-pNA absorbance 405 nm; D23A/D198A/D206A triple mutant, cannot self-cleave; scale: DMSO 0, 5 µM enzyme 100;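 active = percent activation above the screen-wide mean plus 3 SD, cut at about 25% in these data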
# Target sequence (P55210 whole entry D23A/D198A/D206A): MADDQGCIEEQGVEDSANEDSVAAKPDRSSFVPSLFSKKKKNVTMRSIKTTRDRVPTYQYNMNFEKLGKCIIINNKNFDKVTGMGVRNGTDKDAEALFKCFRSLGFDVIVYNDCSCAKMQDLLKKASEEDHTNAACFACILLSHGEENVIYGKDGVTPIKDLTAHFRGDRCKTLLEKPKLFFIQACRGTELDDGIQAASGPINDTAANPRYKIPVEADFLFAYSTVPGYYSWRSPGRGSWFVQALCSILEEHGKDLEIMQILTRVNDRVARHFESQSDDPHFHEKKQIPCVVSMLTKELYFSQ
#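 Replicates: singlicate. Assay system: Procaspase-7 triple mutant (PC-7 D3A). Signal: 405 nm absorbance of p-nitroaniline. Times: 1 h preincubation, 2 h reaction. Buffer or medium: Zinc-free HEPES pH 7.4 with 300 mM NaCl, 0.01% Triton X-100. Also added: DEVD-pNA substrate. Benchmarks: DMSO wells as 0%, DMSO with 5 µM added PC-7 as 100%.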
# Neddylation inh: inhibitors of cullin neddylation, primary screen, biochemical, TR-FRET, uHTS, NAE and Ubc12 | NEDD8-conjugating enzyme Ubc12 (Homo sapiens) + NEDD8-activating enzyme E1 regulatory … | calls only at 25 µM | 360,000 compounds, 0.58% hits; in the data active = inhibition above about 36%
# procasp3 activ: activators of human procaspase-3 D3A mutant, primary screen, biochemical, absorbance, PC-3 D3A mutant, single concentration; Caspase-3 (Homo sapiens), P42574; recombinant procaspase-3 D3A, Ac-DEVD-pNA absorbance 405 nm; activation, % at 8.5 µM; 330,000 compounds, 0.11% hits; AID 463141, 2010;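 active = activation above the mean of all tested compounds plus 3 SD, cut at about 21% in these data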;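 also: 0% = DMSO alone and 100% = DMSO wells spiked with extra 5 µM PC-3 D3A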
# Target sequence (P42574 whole entry D9A/D28A/D175A): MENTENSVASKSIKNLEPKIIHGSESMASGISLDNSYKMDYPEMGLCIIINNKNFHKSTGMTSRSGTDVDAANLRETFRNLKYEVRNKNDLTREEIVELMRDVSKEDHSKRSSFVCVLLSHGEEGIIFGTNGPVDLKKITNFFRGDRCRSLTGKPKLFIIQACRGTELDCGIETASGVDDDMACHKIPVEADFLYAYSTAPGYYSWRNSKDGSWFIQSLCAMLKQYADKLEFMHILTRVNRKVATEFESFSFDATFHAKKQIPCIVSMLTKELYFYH
#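 Test system: Procaspase-3 D3A mutant; medium: Zinc-free HEPES/NaCl buffer with 0.01% Triton X-100 at pH 7.4; reagent: DEVD-pNA substrate; doses: one concentration, 8.5 µM nominal, 0.8% DMSO; times: 1 h preincubation plus 2 h reaction at 25 °C; signal: Epi-absorbance at 405 nm of released p-nitroaniline, 0 and 120 min; replicates: singlicate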
# IMP-1 inh: IMP-1 metallo-beta-lactamase inhibitors, primary screen, biochemical, epi-absorbance readout, Pseudomonas aeruginosa enzyme; metallo-beta-lactamase IMP-1 (Pseudomonas aeruginosa); purified IMP-1, nitrocefin hydrolysis, epi-absorbance fluorescence; inhibition, % at 5.6 µM; 290,000 compounds, 0.45% hits;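 active = inhibition above the mean plus 3 SD of all compounds in the same screening run, cut at about 4.5% in these data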;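 also: 0% = IMP-1 with DMSO and 100% = DMSO wells lacking enzyme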
#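 System: purified recombinant IMP-1 beta-lactamase. Medium: Zinc- and detergent-supplemented HEPES buffer, pH 7.1. Compound: one 5.6 µM dose […]. Schedule: 15 min preincubation plus 25 min reaction at 25 °C. Technique: Epi-absorbance fluorescence, 480 nm excitation, 530 nm emission.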
# VIM-2 inh: VIM-2 metallo-beta-lactamase inhibitors, primary screen, biochemical, epi-absorbance readout, Pseudomonas aeruginosa enzyme. purified VIM-2, nitrocefin hydrolysis, epi-absorbance fluorescence. inhibition, % at 5.6 µM. 290,000 compounds, 0.89% hits. AID 1527, 2009;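 active = inhibition above the mean of all tested compounds plus 3 SD, cutoff set per screening run, cut at about 7.5% in these data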;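 also: red hydrolysis product quenches plate fluorescence so inhibitors raise well fluorescence; 0% = enzyme with DMSO and 100% = DMSO without enzyme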
# PolyA inhibitor: polyadenylation inhibitors in yeast reporter cells, primary screen, luminescence, S. cerevisiae; activity score, % at 12 µM; 300,000 compounds, 0.02% hits; S. cerevisiae SKY197-pL101 polyadenylation reporter, beta-gal luminescence; efflux-impaired pdr1/pdr3 knockout yeast; score 100 = 6 SD above DMSO;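 active = lowest replicate activity score at least 50, where 100 means six control SD above control mean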;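 also: yeast exposed to compound for 9 h at 30 °C; higher score means more reporter readthrough which indicates perturbed polyadenylation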
# procasp7 triplic: procaspase-7 activators, counter-screen for procaspase-3 activator project, biochemical, absorbance, triplicate, human | shares compounds with procasp3 activ | recombinant procaspase-7, Ac-DEVD-pNA absorbance; asp23/198/206-to-Ala mutant, cannot self-cleave | activation, % at 8.5 µM | 210 tested, under 10 active | AID 488941, 2010;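 active = mean activation above a set limit taken from an earlier procaspase-7 screen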;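 also: 0% = DMSO wells and 100% = DMSO plus 5 µM procaspase-7 enzyme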
# procasp3 conf: activators of human procaspase-3 D3A mutant, confirmation, biochemical, absorbance, PC-3 D3A mutant, triplicate; activation, % at 8.5 µM; shares compounds with procasp3 activ; recombinant PC-3 D3A, Ac-DEVD-pNA absorbance 405 nm; 100% is higher-enzyme control; 210 compounds, 10% hits;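 active = mean activation above a set limit carried over from the earlier primary screen, cut at about 22% in these data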
# * marks the source's active call; other numbers are inactive results; i = inactive; · = no result shown; + = active, no number. Most compounds without a hit are left out; they make up all but 1.7% or so of the library.
SMILES,proCasp7 act,Neddylation inh,procasp3 activ,IMP-1 inh,VIM-2 inh,PolyA inhibitor,procasp7 triplic,procasp3 conf
O=C(O)CCCc1ccc2ccc3cccc4ccc1c2c34,-3.4,·,-6.7,0.2,1.0,-64.5,·,·
COc1ccccc1-c1nnc(-c2ccc(C)cc2)o1,10.2,i,-1.8,·,·,-6.1,·,·
Cc1nc(SCC(=O)Nc2nc3ccccc3s2)c(C#N)c(C)c1C,-3.3,i,29.0*,-3.7,-2.9,8.6,-14.1,-6.7
Cc1ccc(C)c(OCC(=O)Nc2c(C)n(C)n(-c3ccccc3)c2=O)c1,-0.1,i,-7.0,·,·,·,·,·
COc1ccc(NS(=O)(=O)c2cccc(NC(=O)C3=NN(c4ccccc4)C(=O)CC3)c2)cc1,1.3,i,2.9,0.0,0.3,13.2,·,·
Cc1ccc2nc(CSc3nc(C)cc(C)c3C#N)[nH]c2c1,7.3,+,69.0*,-2.7,-1.4,-6.8,-20.1,-10.9
COc1ccc(NC(=O)CSc2ncnc3c2nnn3-c2ccc(F)cc2)c(OC)c1,9.1,i,7.3,-4.9,-3.8,9.5,·,·
O=C(Cc1c(O)c2ccccc2[nH]c1=O)NC1CCCCCCC1,-7.1,i,22.0*,-1.5,-0.3,-15.6,0.3,7.1
COc1ccc(-c2nc3ccccc3c(=O)n2CCCN2CCOCC2)cc1,-4.7,i,-2.0,-2.6,-5.7,13.6,·,·
COc1ccc(C2=C/C(=C\c3cccc(OC(C)=O)c3)C(=O)O2)cc1,-12.8,i,35.0*,-1.9,-0.1,3.1,-34.2,-12.8
Cc1cc(C)c(S(=O)(=O)c2ccc(Cl)cc2)c(=O)[nH]1,9.0,i,-1.5,-4.6,-3.1,-3.5,·,·
CCCCN(C)CCCNC(=O)C1CC(=O)N(Cc2ccc(OC)cc2)C1 (stereo unspecified),4.6,i,3.4,-0.1,-0.1,12.0,·,·
CCCNC(=O)c1ccc2c(=O)c(O)c(-c3ccc(OC)cc3)[nH]c2c1,-2.0,i,118.8*,·,·,-7.0,-1.8,0.5
O=C(CSc1nnc2ccc3ccccc3n12)N1CCOCC1,2.3,i,-1.0,-0.5,2.0,4.3,·,·
COC(=O)c1c(NC(=O)c2ccc(C)o2)sc2c1CCCCC2,·,·,·,3.2,-0.8,-7.9,·,·
O=c1c(O)c(-c2cccs2)oc2ccccc12,14.8,i,26.6*,-1.6,-1.2,21.9,1.1,4.8
Cc1sc(NC(=O)CN2CCCC2)nc1-c1ccc2c(c1)CCN2C(=O)c1ccc(F)cc1,3.1,i,-0.2,-0.2,2.5,7.2,·,·
O=C(NN1C(=O)C2C3C=CC(C3)C2C1=O)c1cccc(Cl)c1 (stereo unspecified),-8.1,i,23.9*,-0.9,0.4,11.9,4.4,2.7
CNC(=O)c1c(NC(=O)c2cccc(C)c2)sc2c1CCC2,-226.4,+,28.9*,4.7*,2.2,-3.8,-3.0,-1.8
Cn1c(N)c(C(=O)CSc2nn(-c3ccc(F)cc3)c(=S)s2)c(=O)n(C)c1=O,-7.3,i,2.8,·,·,·,·,·
COc1cc2sc3ccc(C#CC4(O)CCCCC4)cc3c(=O)c2cc1OC,25.0,i,69.7*,·,·,7.2,-21.6,-13.1
Cc1c(C)n2c(SCC(=O)N3CCCCCC3)nnc2[nH]c1=O,8.9,i,22.6*,·,·,4.0,0.8,2.7
Cc1c(C)c2ccc(OC(C)C(=O)NCc3ccccn3)cc2oc1=O (stereo unspecified),-7.3,·,23.0*,-4.4,-0.3,12.7,1.7,6.1
CCCc1[nH]nc2c1C(c1cccc(OC(=O)c3ccco3)c1)C(C#N)=C(N)O2 (stereo unspecified),9.2,i,21.3*,-4.9,-1.4,-2.9,0.1,3.7
CCOc1ccc(C(=O)C[n+]2ccc(C(=O)NCc3ccccc3)cc2)cc1,6.6,i,32.7*,-0.9,1.3,1.8,5.2,6.6
SMILES,proCasp7 act,Neddylation inh,procasp3 activ,IMP-1 inh,VIM-2 inh,PolyA inhibitor,procasp7 triplic,procasp3 conf
N#Cc1cc(S(=O)(=O)c2ccc(Cl)cc2)c(N)[nH]c1=O,21.0,·,23.1*,-1.1,-0.8,-10.8,-20.2,-14.8
Cc1cc(C)cc(C(=O)Nc2c3c(nn2C(C)(C)C)CS(=O)(=O)C3)c1,1.7,i,21.8*,-5.2,-6.5,13.2,0.4,5.5
CCN(CC)c1ccc(Nc2nc(N3CCOCC3)c3ccccc3n2)cc1,-20.9,i,-5.3,-7.7,0.8,-15.5,·,·
CC(=O)Nc1cccc(NC(=O)C2CCN(C(=O)c3ccco3)CC2)c1,-9.4,i,9.7,-2.5,-1.2,-2.9,·,·
Cc1cc(C)c(C#N)c(SCC(=O)Nc2nnc(-c3ccccc3)s2)n1,22.5,i,26.7*,0.6,-3.5,6.1,1.9,1.2
[O-][n+]1onc2c1C(N1CCOCC1)CCC2N1CCOCC1 (stereo unspecified),11.1,i,67.6*,-1.6,-3.9,6.8,4.5,4.8
CC1CC(C)(C)Nc2ccc(OC(=O)c3ccco3)cc21 (stereo unspecified),-9.4,i,-2.7,-6.2,0.3,-10.2,·,·
Cc1noc(C)c1C(=O)Nc1nc(-c2cccs2)cs1,-2.1,i,13.1,·,·,·,·,·
O=C(N/N=C/c1ccc(-c2ccccc2Cl)o1)c1ccccc1,-23.6,i,24.8*,-2.9,-4.1,13.0,-6.5,-4.9
COc1ccc(OC)c2[nH]c(C(=O)N/N=C/c3ccccc3O)cc12,-107.0,i,-78.7,1.7,-2.9,0.2,·,·
Cc1cccc(Cn2c(=O)c3c(nc4n3CCN4Cc3ccco3)n(C)c2=O)c1,-5.1,i,-1.5,-1.0,1.2,-25.3,·,·
CCC(=O)Oc1ccc(C(=O)Nc2cccc(C(=O)NCC(C)C)c2)cc1,1.3,i,2.7,-1.3,1.3,1.7,·,·
Cc1sc(NC(=O)CCCC(=O)O)c(C#N)c1C,-7.7,i,21.8*,-2.8,-1.7,10.5,-7.0,-0.9
